Common to all, as to format: functional
The test system of experiment [1] is LOX IMVI. The experiment is described as follows: Growth inhibition of human LOXIMVI cells at 10^-5 M after 48 hrs by Sulforhodamine B assay relative to control. The settings on record: read-out: GI. The procedure, abridged:
(§1)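 Single-dose screen at 10⁻⁵ M. Cells are preincubated 24 h at 37 °C in 5% CO2, then exposed to the compound, diluted from a DMSO stock into medium with gentamicin, for 48 h. Adherent cells are fixed with cold TCA (final 10%) and suspension cells with TCA (final 16%). Cells are stained with 0.4% SRB in 1% acetic acid and bound dye is read at 515 nm. Percent growth inhibition is taken against control wells and time-zero plates.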

Experiment [2] deals with U-251. The experiment can be described thus: Growth inhibition of human U251 cells at 10^-5 M after 48 hrs by Sulforhodamine B assay relative to control. The settings on record: U-251, 48 h, read-out: GI. The procedure, abridged:
(§2)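 Single-dose stage: compound tested at 10⁻⁵ M in the 49-cell-line panel. Cells grew 24 h at 37 °C, 5% CO₂ before drug addition. Drug stock was in DMSO at 400-fold, diluted in medium with gentamicin. After 48 h exposure, adherent cells were fixed with cold TCA (10% final) and stained with 0.4% SRB in 1% acetic acid. Dye was solubilized in 10 mM Tris, read at 515 nm. Growth percentage was taken relative to untreated control and time-zero plates.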

Experiment [3] deals with SNB-75. The experiment can be described thus: Growth inhibition of human SNB75 cells at 10^-5 M after 48 hrs by Sulforhodamine B assay relative to control. The settings on record: SNB-75, 48 h, read-out: GI. The procedure, abridged: (§3)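 Single-dose primary screen at 10⁻⁵ M across 49 lines. Cells were plated 24 h beforehand, with a TCA-fixed time-zero plate, then exposed 48 h at 37 °C, 5% CO2. Cells were fixed with cold TCA, stained with SRB and read at 515 nm. Percent growth was calculated against time-zero and untreated-control absorbances.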

The subject of experiment [4] is HT-29. The experiment is described as follows: Growth inhibition of human HT-29 cells at 10^-5 M after 48 hrs by Sulforhodamine B assay relative to control. The following applies: HT-29, 48 h, read-out: GI. The procedure, abridged:
as §1

In experiment [5] the test system is HCT-15. The experiment is described as follows: Growth inhibition of human HCT15 cells at 10^-5 M after 48 hrs by Sulforhodamine B assay relative to control. The following applies: HCT-15, 48 h, read-out: GI. The gist of the method: as §1
Experiment [6] deals with COLO 205. The experiment is described as follows: Growth inhibition of human COLO205 cells at 10^-5 M after 48 hrs by Sulforhodamine B assay relative to control. The following applies: COLO 205, 48 h, read-out: GI. The procedure, abridged:
as §1

The test system of experiment [7] is NCI-H23. The experiment can be described thus: Growth inhibition of human NCI-H23 cells at 10^-5 M after 48 hrs by Sulforhodamine B assay relative to control. The following applies: NCI-H23, 48 h, read-out: GI. The gist of the method:
as §3

The subject of experiment [8] is K562. The experiment can be described thus: Growth inhibition of human K562 cells at 10^-5 M after 48 hrs by Sulforhodamine B assay relative to control. The settings on record: K562, 48 h, read-out: GI. The gist of the method:
as §1

In experiment [9] the test system is T47D. The experiment is described as follows: Growth inhibition of human T47D cells at 10^-5 M after 48 hrs by Sulforhodamine B assay relative to control. The following applies: read-out: GI. The procedure, abridged: as §2
Experiment [10] deals with Hs-578T. The experiment can be described thus: Growth inhibition of human Hs578T cells at 10^-5 M after 48 hrs by Sulforhodamine B assay relative to control. The following applies: read-out: GI. The procedure, abridged: as §1
In experiment [11] the test system is SN12C. The experiment can be described thus: Growth inhibition of human SN12C cells at 10^-5 M after 48 hrs by Sulforhodamine B assay relative to control. The settings on record: read-out: GI. The gist of the method:
as §3

Experiment [12] deals with A498. The experiment is described as follows: Growth inhibition of human A498 cells at 10^-5 M after 48 hrs by Sulforhodamine B assay relative to control. The settings on record: A498, 48 h, read-out: GI. The procedure, abridged:
as §1

Experiment [13] deals with SK-OV-3. The experiment is described as follows: Growth inhibition of human SKOV3 cells at 10^-5 M after 48 hrs by Sulforhodamine B assay relative to control. The settings on record: SK-OV-3, 48 h, read-out: GI. The procedure, abridged:
as §3

Experiment [14] concerns UACC-62. The experiment is described as follows: Growth inhibition of human UACC62 cells at 10^-5 M after 48 hrs by Sulforhodamine B assay relative to control. The following applies: UACC-62, 48 h, read-out: GI. The procedure, abridged:
as §2

Experiment [15] relates to SK-MEL-28. The experiment can be described thus: Growth inhibition of human SK-MEL-28 cells at 10^-5 M after 48 hrs by Sulforhodamine B assay relative to control. The settings on record: SK-MEL-28, 48 h, read-out: GI. The gist of the method: as §3
The subject of experiment [16] is MDA-MB-435. The experiment can be described thus: Growth inhibition of human MDA-MB-435 cells at 10^-5 M after 48 hrs by Sulforhodamine B assay relative to control. The following applies: MDA-MB-435, 48 h, read-out: GI. The gist of the method: as §1
The subject of experiment [17] is TK-10. The experiment is described as follows: Growth inhibition of human TK10 cells after 48 hrs by Sulforhodamine B assay. The settings on record: TK-10, 48 h. The procedure, abridged:
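Five-concentration stage in the […]-cell-line panel, using 10-fold or ½-log serial dilutions made from a DMSO stock (400-fold). Cells were preincubated 24 h at 37 °C, then drug-exposed 48 h. A time-zero plate was fixed with TCA at dosing, adherent cells were fixed with cold TCA (10% final), and protein was stained with SRB, absorbance 515 nm. GI50 was where [(Ti−Tz)/(C−Tz)]×100 = 50, from the percent growth vs log concentration plot, expressed as log10 GI50.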

For experiment [18], the system named is ACHN. The experiment is described as follows: Growth inhibition of human ACHN cells after 48 hrs by Sulforhodamine B assay. The procedure, abridged:
(§4)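 Five-concentration SRB assay using 10-fold or ½-log serial dilutions from a DMSO stock. Exposure is 48 h at 37 °C in 5% CO2 after 24 h preincubation. TCA fixation is followed by SRB staining and a reading at 515 nm. Percentage growth is computed from time-zero, control and treated absorbances. GI50 is the concentration where [(Ti−Tz)/(C−Tz)]×100 = 50, read from the plot against log concentration.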

Experiment [19] concerns SF-268. The experiment is described as follows: Growth inhibition of human SF268 cells after 48 hrs by Sulforhodamine B assay. The following applies: SF-268, 48 h. The procedure, abridged: (§5)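 Cells were preincubated 24 h at 37 °C, 5% CO2, and a time-zero plate was TCA-fixed. Five concentrations were made by serial dilution from a DMSO stock (400-fold the top concentration) and incubated 48 h. Adherent cells were fixed with 10% final TCA and suspension cells with 16%. Plates were stained with 0.4% SRB and read at 515 nm. GI50 is the concentration giving 50% reduction in net protein increase versus control.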

The subject of experiment [20] is HCT-15. The experiment can be described thus: Growth inhibition of human HCT15 cells after 48 hrs by Sulforhodamine B assay. The settings on record: HCT-15, 48 h. The gist of the method:
as §4

Experiment [21] is described as follows: Growth inhibition of human HCC2998 cells after 48 hrs by Sulforhodamine B assay. The settings on record: HCC 2998, 48 h. The procedure, abridged:
as §4

Experiment [22] concerns NCI-H322M. The experiment is described as follows: Growth inhibition of human NCI-H322M cells after 48 hrs by Sulforhodamine B assay. The procedure, abridged: as §5
Experiment [23] has as its system NCI-H23. The experiment can be described thus: Growth inhibition of human NCI-H23 cells after 48 hrs by Sulforhodamine B assay. The settings on record: NCI-H23, 48 h. The procedure, abridged:
as §5

Experiment [24] deals with HOP-92. The experiment is described as follows: Growth inhibition of human HOP92 cells after 48 hrs by Sulforhodamine B assay. The settings on record: HOP-92, 48 h. The gist of the method: as §4
Experiment [25] concerns RPMI-8226. The experiment is described as follows: Growth inhibition of human RPMI8226 cells after 48 hrs by Sulforhodamine B assay. The following applies: RPMI-8226, 48 h. The gist of the method:
as §5

Experiment [26] has as its system K562. The experiment can be described thus: Growth inhibition of human K562 cells after 48 hrs by Sulforhodamine B assay. The following applies: K562, 48 h. The procedure, abridged:
as §4

For the compound `COc1ccc(N2CCN(c3nc(-c4ccncc4)nc4sc5c(c34)CCCCCC5)CC2)cc1`, the inhibition of growth at 10 µM in [1] was 8.33%; in [2], 15.8%; in [3], -13.7%; in experiment [4] it was 23.4%; in experiment [5], 17.7%; in experiment [6] it was 5.76%. Besides, the inhibition of growth at 10 µM in [7] is 17.3%; in experiment [8] it was 23.2%; in [9], 27%; in experiment [10], -5.59%; in experiment [11], 31.8%; in [12], 6.97%. Also, the inhibition of growth at 10 µM was 0.84% in experiment [13], 36.9% in experiment [14], -5.27% in experiment [15] and 4.86% in [16].
As for `COc1ccc(N2CCN(c3nc(-c4ccccn4)nc4sc5c(c34)CCCCCC5)CC2)cc1`, the GI50 is over 100 µM in [17]; 5.13 µM in experiment [18]; over 100 µM in experiment [19]; 4.27 µM in experiment [20]; 10.2 µM in experiment [21]; 5.5 µM in experiment [22]. Further, the 50% growth inhibitory concentration (GI50) in experiment [23] is 17 µM; in experiment [24] it was 3.24 µM; in experiment [25], 3.72 µM; in [26], 4.17 µM.
Take `c1ccc(N2CCN(c3nc(-c4ccncc4)nc4sc5c(c34)CCCCCC5)CC2)cc1`: the inhibition of growth at 10 µM in experiment [1] is 0%; in [2], 0.24%; in experiment [3], -23.8%; in experiment [4], 12.8%; in experiment [5], 2.1%; in [6], -1.65%. Further, the inhibition of growth at 10 µM in experiment [7] was 1.33%; in [8], 7.55%; in experiment [9], 11.7%; in [10], -12.9%; in experiment [11] it was -12.2%; in [12], 4.79%. Also, the inhibition of growth at 10 µM was 1.97% in [13], 5.59% in experiment [14], -15% in experiment [15] and 2.52% in experiment [16].
In the case of `CN1CCN(c2nc(-c3ccncc3)nc3sc4c(c23)CCCCCC4)CC1`, the concentration for 50% growth inhibition (GI50) was 6.76 µM in experiment [17]; 7.94 µM in [18]; 5.37 µM in [19]; 11.2 µM in [20]; 3.89 µM in experiment [21]; 13.2 µM in experiment [22]. Besides, the concentration for 50% growth inhibition (GI50) in experiment [23] is 11.5 µM; in experiment [24], 0.661 µM; in [25], 8.32 µM; in [26], 3.55 µM.
For `c1ccc(-c2nc(N3CCOCC3)c3c4c(sc3n2)CCCCCC4)nc1`, the GI50 was 9.33 µM in experiment [17]; 4.47 µM in experiment [18]; 8.91 µM in experiment [19]; 3.39 µM in experiment [20]; 6.92 µM in [21]; 5.5 µM in experiment [22]. The GI50 in experiment [23] is 6.03 µM; in experiment [24] it was 0.617 µM; in [25], 2.14 µM; in experiment [26] it was 3.47 µM.
For the compound `NNc1nc(-c2ccccn2)nc2sc3c(c12)CCCCCC3`, the GI50 in experiment [17] is 9.12 µM; in [18], 4.9 µM; in experiment [19], 7.24 µM; in [20] it was 1.12 µM; in experiment [21] it was 8.32 µM; in experiment [22], 5.37 µM. For the same compound, the 50% growth inhibitory concentration (GI50) in [23] was 8.91 µM; in experiment [24], 3.55 µM; in experiment [25], 3.24 µM; in [26], 3.8 µM.
Take `O=c1[nH]c(-c2ccccn2)nc2sc3c(c12)CCCCCC3`: the GI50 was over 100 µM in experiment [17]; 5.25 µM in experiment [18]; 8.71 µM in experiment [19]; 2.34 µM in experiment [20]; 26.3 µM in experiment [21]; 85.1 µM in [22]. Also, the concentration for 50% growth inhibition (GI50) is 11 µM in experiment [23], 3.89 µM in [24], 3.63 µM in experiment [25] and 1 µM in [26].

Source of the values: ChEMBL document CHEMBL2375304, “Synthesis and anticancer activity of novel 2-pyridyl hexahyrocyclooctathieno[2,3-d]pyrimidine derivatives” (2013).
